Source: ChEMBL document CHEMBL2413007, “Synthesis of polysubstituted benzofuran derivatives as novel inhibitors of parasitic growth” (Bioorg Med Chem, 2013)
pIC50: −log10 of the molar value.

Key:
[1] = tested on: Plasmodium falciparum; assay: Antiplasmodial activity against erythrocytic stages of chloroquine-resistant Plasmodium falciparum FcB1/Columbia incubated for 24 hrs followed by [3H]-hypoxanthine addition measured after 24 hrs by liquid scintillation spectrometry; assay type: functional, organism-based
Summary of the method: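 Asynchronous FcB1/Colombia cultured on human erythrocytes in RPMI 1640 + 8% heat-inactivated human serum, 37 °C, 3% CO₂/6% O₂/91% N₂. DMSO stocks 10 mM, two-fold serial dilutions; 1% parasitaemia, 1% final haematocrit. 24 h drug exposure, then 0.5 µCi [³H]-hypoxanthine per well, 24 h more; freeze-thaw, filter harvest, scintillation counting versus untreated same-plate control. IC50 from concentration–response curve; mean ± SD of several independent experiments; chloroquine control.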

[2] = tested on: Trypanosoma brucei gambiense; assay: Antitrypanosomal activity against Trypanosoma brucei gambiense Feo bloodstream form after 72 hrs by fluorescence assay; assay type: functional, organism-based
Summary of the method: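 Bloodstream forms of strain Feo grown in HMI9 with 10% FCS, 37 °C, 5% CO₂. Log-phase cells harvested by centrifugation (3000g) and used at once, seeded at 3 × 10⁴ cells/ml. Inhibitor concentration series, final DMSO ≤1%. Resazurin added after 72 h (final 45 µM), fluorescence (ex 530/em 590 nm) read 4 h later. Inhibition relative to untreated parasites; triplicates, experiment repeated twice.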

SMILES	pIC50 [1]	pIC50 [2]
CCOc1ccc2ccccc2c1C(=O)Oc1cccc2oc(-c3ccccc3)cc12	< 4.30	5.17
COc1ccc(C(=O)Oc2cccc3oc(C4CC4)cc23)cc1	< 4.30	5.57
COc1ccc(C(=O)Oc2cccc3oc(-c4ccccc4)cc23)cc1	< 4.60	5.77
O=C(Oc1cccc2oc(C3CC3)cc12)c1ccc(Cl)cc1	< 4.30	5.15
O=C(c1ccccc1)c1c(C2CC2)oc2ccccc12	< 4.30	4.68
O=C(Oc1cccc2oc(-c3ccccc3)cc12)c1ccc(Cl)cc1	< 4.60	5.80
O=C(Oc1cccc2oc(C3CC3)cc12)c1ccccc1	< 4.30	4.83
COc1ccc(C(=O)c2c(-c3ccc(OC)cc3)oc3cccc(O)c23)cc1	< 4.60	5.11
O=C(Oc1cccc2oc(-c3ccccc3)cc12)c1cccc2ccccc12	< 4.60	4.67
COc1ccc(-c2oc3ccccc3c2C(=O)c2c(O)cc(OC)cc2OC)cc1	< 4.60	5.17
COc1ccc(-c2cc3c(OC(=O)c4ccc(Cl)cc4)cccc3o2)cc1	< 4.60	5.82
O=C(Oc1cccc2oc(-c3ccccc3)cc12)c1ccccc1	< 4.60	4.85
COc1ccc(-c2oc3cccc(OC)c3c2C(=O)c2ccc(Cl)cc2)cc1	< 4.30	5.26
COc1ccc(-c2cc3c(OC(=O)c4c(O)cc(OC)cc4OC)cccc3o2)cc1	5.10	< 4.30
O=C(Oc1cccc2oc(C3CC3)cc12)c1ccc([N+](=O)[O-])cc1	< 4.30	4.91
COc1ccc(C(=O)c2c(C3CC3)oc3cccc(O)c23)cc1	< 4.30	5.43
O=C(Oc1cccc2oc(-c3ccccc3)cc12)c1ccc([N+](=O)[O-])cc1	< 4.60	5.74
CCOc1ccc2ccccc2c1C(=O)Oc1cccc2oc(-c3ccc(OC)cc3)cc12	< 4.30	5.11
COc1ccc(-c2oc3cccc(OC)c3c2C(=O)c2ccc(OC(=O)C(C)(C)C)c(OC)c2)cc1	< 4.30	5.08
O=C(c1ccc([N+](=O)[O-])cc1)c1c(-c2ccccc2)oc2ccccc12	< 4.30	< 4.30

SMILES	pIC50 [1]	pIC50 [2]
COc1ccc(-c2oc3ccccc3c2C(=O)c2ccccc2)cc1	< 4.30	4.67
COc1ccc(-c2oc3cccc(O)c3c2C(=O)c2ccccc2)cc1	< 4.60	5.19
CCOc1ccc2ccccc2c1C(=O)c1c(-c2ccc(OC)cc2)oc2cccc(O)c12	< 4.60	5.82
CCOc1ccc2ccccc2c1C(=O)c1c(C2CC2)oc2cccc(O)c12	< 4.60	5.70
COc1ccc(-c2oc3ccccc3c2C(=O)c2ccc([N+](=O)[O-])cc2)cc1	< 4.30	< 4.30
COc1ccc(C(=O)Oc2cccc3oc(-c4ccc(OC)cc4)cc23)cc1	4.95	5.74
COc1ccc(-c2cc3c(OC(=O)c4ccc([N+](=O)[O-])cc4)cccc3o2)cc1	< 4.30	5.77
COc1ccc(-c2cc3c(OC(=O)c4cccc5ccccc45)cccc3o2)cc1	< 4.30	4.83
COc1ccc(-c2oc3cccc(O)c3c2C(=O)c2cccc3ccccc23)cc1	< 4.30	5.38
Cc1cc(C)cc(-c2cc3c(OC(=O)c4ccccc4)cccc3o2)c1	5.22	5.70
CCOc1ccc2ccccc2c1C(=O)Oc1cccc2oc(C3CC3)cc12	< 4.60	5.19
COc1ccc(-c2oc3cccc(OC)c3c2C(=O)c2cccc3ccccc23)cc1	< 4.30	4.91
N=C(N)c1ccc(OCCCCCOc2ccc(C(=N)N)cc2)cc1 [PENTAMIDINE]		7.96
COc1ccc(-c2oc3cccc(OC)c3c2C(=O)c2ccccc2)cc1	< 4.30	4.93
COc1ccc(-c2cc3c(OC(=O)c4ccccc4)cccc3o2)cc1	< 4.60	5.49
COc1ccc(-c2oc3cccc(OC)c3c2C(=O)c2c(OC)cc(OC)cc2OC)cc1	< 4.30	< 4.30
O=C(c1cccc2ccccc12)c1c(C2CC2)oc2cccc(O)c12	< 4.30	5.34
O=C(Oc1cccc2oc(C3CC3)cc12)c1cccc2ccccc12	< 4.30	4.90
O=C(c1ccccc1)c1c(-c2ccccc2)oc2ccccc12	< 4.30	4.81
COc1ccc(C(=O)c2c(-c3ccc(OC)cc3)oc3cccc(OC)c23)cc1	< 4.60	5.08
